According to ChEMBL document CHEMBL1122064, “Synthesis and biological evaluation of 17-[131I]iodo-9-telluraheptadecanoic acid, a potential imaging agent” (J Med Chem, 1982):

Tests used:
Rattus norvegicus [1] = assay: Distribution of radioactivity in heart of Fischer 344 female rat after 60 min of intravenous administration; assay type: ADME, organism-based; settings: in vivo, 1 h
Rattus norvegicus [2] = assay: Distribution of radioactivity in lungs of Fischer 344 female rat after 30 min of intravenous administration; assay type: ADME, organism-based, Lung; settings: in vivo, 0.5 h
In short: (§1)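 Female Fischer 344 rats, 10-12 weeks, 170-200 g, fed ad libitum. The labelled fatty acid was given in 6% bovine serum albumin via a lateral tail vein under ether anaesthesia. Rats were killed by CO2 anaesthesia and cervical fracture; organs were excised, rinsed, blotted, weighed and counted by Ge(Li) analyzer. Results are mean percent injected dose/g with range.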

Rattus norvegicus [3] = assay: Distribution of radioactivity in liver of Fischer 344 female rat after 5 min of intravenous administration; assay type: ADME, organism-based; settings: in vivo
In short: (§2)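 Tracer was the 123mTe-labelled fatty acid, about 2.5 μCi per rat (sp act. ~16 mCi/mmol), given in 6% bovine serum albumin into a lateral tail vein. Female Fischer 344 rats, 10-12 weeks, 170-200 g, four per time point. Excised organs were rinsed, blotted and weighed, then counted by Ge(Li) analyzer, with mean percent injected dose/g and range reported.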

Rattus norvegicus [4] = assay: Distribution of radioactivity in blood of Fischer 344 female rat after 30 min of intravenous administration; assay type: ADME, organism-based; settings: in vivo, 0.5 h
Rattus norvegicus [5] = assay: Distribution of radioactivity in blood of Fischer 344 female rat after 60 min of intravenous administration; assay type: ADME, organism-based; settings: in vivo, 1 h
Rattus norvegicus [6] = assay: Distribution of radioactivity in heart of Fischer 344 female rat after 30 min of intravenous administration; assay type: ADME, organism-based; settings: in vivo, 0.5 h
Rattus norvegicus [7] = assay: Distribution of radioactivity in liver of Fischer 344 female rat after 60 min of intravenous administration; assay type: ADME, organism-based; settings: in vivo, 1 h; in short: as §1
Rattus norvegicus [8] = assay: Distribution of radioactivity in liver of Fischer 344 female rat after 30 min of intravenous administration; assay type: ADME, organism-based; settings: in vivo, 0.5 h; in short: as §1
Rattus norvegicus [9] = assay: Distribution of radioactivity in lungs of Fischer 344 female rat after 5 min of intravenous administration; assay type: ADME, organism-based, Lung; settings: in vivo; in short: as §2
Rattus norvegicus [10] = assay: Distribution of radioactivity in kidneys of Fischer 344 female rat after 30 min of intravenous administration; assay type: ADME, organism-based, Kidney; settings: in vivo, 0.5 h
Rattus norvegicus [11] = assay: Distribution of radioactivity in heart of Fischer 344 female rat after 5 min of intravenous administration; assay type: ADME, organism-based; settings: in vivo
In short: (§3)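 In female Fischer 344 rats, each animal received about 2.5 µCi of the 123mTe-labelled fatty acid (sp act. ~16 mCi/mmol) in 6% bovine serum albumin through a lateral tail vein. Four rats were used per time point. Excised organs were rinsed, blotted, weighed and counted on a Ge(Li) analyzer. Results are mean (range) % injected dose per gram.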

Rattus norvegicus [12] = assay: Distribution of radioactivity in blood of Fischer 344 female rat after 5 min of intravenous administration; assay type: ADME, organism-based; settings: in vivo; in short: as §3
Rattus norvegicus [13] = assay: Distribution of radioactivity in lungs of Fischer 344 female rat after 60 min of intravenous administration; assay type: ADME, organism-based, Lung; settings: in vivo, 1 h; in short: as §1
Rattus norvegicus [14] = assay: Distribution of radioactivity in kidneys of Fischer 344 female rat after 5 min of intravenous administration; assay type: ADME, organism-based, Kidney; settings: in vivo; in short: as §3
Rattus norvegicus [15] = assay: Distribution of radioactivity in kidneys of Fischer 344 female rat after 60 min of intravenous administration; assay type: ADME, organism-based, Kidney; settings: in vivo, 1 h

Question: What does the source list for O=C(O)CCCCCCCC[123Te]CCCCCCCCI?
Answer: Distribution of radioactivity (Rattus norvegicus [1]): 1.58 dose g-1; Distribution of radioactivity (Rattus norvegicus [2]): 0.62 dose g-1; Distribution of radioactivity (Rattus norvegicus [3]): 3.33 dose g-1; Distribution of radioactivity (Rattus norvegicus [4]): 0.36 dose g-1; Distribution of radioactivity (Rattus norvegicus [5]): 0.25 dose g-1; Distribution of radioactivity (Rattus norvegicus [6]): 2.24 dose g-1; Distribution of radioactivity (Rattus norvegicus [7]): 1.65 dose g-1; Distribution of radioactivity (Rattus norvegicus [8]): 2.11 dose g-1; Distribution of radioactivity (Rattus norvegicus [9]): 0.67 dose g-1; Distribution of radioactivity (Rattus norvegicus [10]): 1.05 dose g-1; Distribution of radioactivity (Rattus norvegicus [11]): 1.38 dose g-1; Distribution of radioactivity (Rattus norvegicus [12]): 0.13 dose g-1; Distribution of radioactivity (Rattus norvegicus [13]): 0.56 dose g-1; Distribution of radioactivity (Rattus norvegicus [14]): 1.17 dose g-1; Distribution of radioactivity (Rattus norvegicus [15]): 0.99 dose g-1
